Measurements: ChEMBL document CHEMBL2046381, “Defining the mechanism of action and enzymatic selectivity of psammaplin A against its epigenetic targets” (J Med Chem, 2012)
pIC50: −log10 of the molar value. Active and inactive are the calls of the source.

Assays:
[1] = target: T1, Histone deacetylase-like amidohydrolase (Alcaligenes sp. (strain DSM 11172) (Bordetella sp. (strain FB188))) (UniProt Q70I53); assay: Inhibition of Bordetella sp. (strain FB188) N-terminus His-tagged HDAH expressed in Escherichia coli BL21 (DE3) up to 100 uM; conditions: Alcaligenaceae bacterium FB188
T1 sequence (whole entry): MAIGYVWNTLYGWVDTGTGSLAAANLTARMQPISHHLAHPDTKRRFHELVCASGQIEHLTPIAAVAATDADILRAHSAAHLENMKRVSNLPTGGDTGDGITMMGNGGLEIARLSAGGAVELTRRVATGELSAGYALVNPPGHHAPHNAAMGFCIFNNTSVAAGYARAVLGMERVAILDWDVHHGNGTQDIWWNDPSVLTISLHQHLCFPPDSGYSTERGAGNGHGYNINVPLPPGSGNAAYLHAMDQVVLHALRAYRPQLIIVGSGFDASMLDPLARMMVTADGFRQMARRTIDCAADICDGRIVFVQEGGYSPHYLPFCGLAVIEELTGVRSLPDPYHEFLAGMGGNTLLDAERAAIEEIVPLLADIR
In short: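 Recombinant N-terminal His6-tagged HDAH from Bordetella strain FB188, expressed in E. coli BL21, purified on zinc-loaded His-Trap column, eluted with 500 mM imidazole, dialyzed into assay buffer (>98% pure by SDS-PAGE). Tested directly against compounds; thiols generated in situ from disulfides with TCEP.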

[2] = target: DNA (cytosine-5)-methyltransferase 1 (Homo sapiens, UniProt P26358); assay: Inhibition of full length N-terminal His6-tagged human DNMT1 at 120 uM after 1 hr by fluorescence analysis
In short: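 Baculovirus-expressed DNMT1 (80 nM final) with SAM (10 μM final) and hemimethylated hairpin oligo (125 nM final) in MOPS buffer pH 6.5 with 1 mM DTT, 1 h room temperature. Stopped with Gla1 plus 125 μM SAH, developed 7 h; fluorescence Ex 485/Em 520 nm. Thiols made in situ by TCEP reduction; no SAM as full-inhibition control.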

[3] = target: T2, Protein deacetylase HDAC6 (Homo sapiens, UniProt Q9UBN7); assay: Inhibition of human recombinant HDAC6 using Boc-lys(Ac)-AMC as substrate preincubated for 20 mins with substrate measured after 60 mins by fluorescence analysis
T2 sequence (Q9UBN7 whole entry): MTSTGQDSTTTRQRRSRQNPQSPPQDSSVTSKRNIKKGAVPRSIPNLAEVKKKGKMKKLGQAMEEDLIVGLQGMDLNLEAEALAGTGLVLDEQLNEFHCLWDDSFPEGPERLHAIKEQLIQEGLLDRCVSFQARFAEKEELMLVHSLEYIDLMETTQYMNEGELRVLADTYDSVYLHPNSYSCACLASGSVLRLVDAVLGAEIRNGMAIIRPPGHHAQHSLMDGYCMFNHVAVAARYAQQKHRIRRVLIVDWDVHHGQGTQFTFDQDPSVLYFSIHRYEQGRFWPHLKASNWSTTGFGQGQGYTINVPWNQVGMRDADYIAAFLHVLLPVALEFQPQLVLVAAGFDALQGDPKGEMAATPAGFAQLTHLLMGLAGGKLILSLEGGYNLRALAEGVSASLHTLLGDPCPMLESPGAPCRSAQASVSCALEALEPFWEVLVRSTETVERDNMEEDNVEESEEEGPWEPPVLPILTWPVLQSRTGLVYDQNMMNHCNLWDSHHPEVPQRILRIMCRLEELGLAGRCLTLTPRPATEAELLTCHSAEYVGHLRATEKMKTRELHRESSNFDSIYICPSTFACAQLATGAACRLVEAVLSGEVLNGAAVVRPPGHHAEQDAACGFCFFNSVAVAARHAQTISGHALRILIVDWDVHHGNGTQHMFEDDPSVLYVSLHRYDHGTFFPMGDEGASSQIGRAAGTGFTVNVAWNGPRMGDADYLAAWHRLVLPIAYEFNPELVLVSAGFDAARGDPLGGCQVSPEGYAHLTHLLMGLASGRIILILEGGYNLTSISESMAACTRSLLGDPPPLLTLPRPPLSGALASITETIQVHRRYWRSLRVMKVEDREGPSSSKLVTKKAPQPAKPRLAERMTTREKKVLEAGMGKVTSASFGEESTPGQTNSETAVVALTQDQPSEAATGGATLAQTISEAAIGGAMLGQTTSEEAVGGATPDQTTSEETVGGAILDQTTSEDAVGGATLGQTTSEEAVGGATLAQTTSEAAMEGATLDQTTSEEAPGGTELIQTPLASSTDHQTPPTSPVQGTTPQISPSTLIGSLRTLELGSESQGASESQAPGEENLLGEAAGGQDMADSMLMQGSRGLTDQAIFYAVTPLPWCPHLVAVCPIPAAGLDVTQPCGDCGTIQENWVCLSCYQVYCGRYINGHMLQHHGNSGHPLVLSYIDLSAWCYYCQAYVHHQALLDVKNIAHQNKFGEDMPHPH

Histone deacetylase 1 = Histone deacetylase 1 (Homo sapiens, UniProt Q13547); assay: Inhibition of human recombinant HDAC1 using Boc-lys(Ac)-AMC as substrate preincubated for 20 mins with substrate measured after 60 mins by fluorescence analysis
A549 = assay: Growth inhibition of human A549 cells after 96 hrs by sulphorhodamine B assay; assay type: functional; conditions: A549, 96 h
In short: (§1)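 SRB growth assay; MCF7 and WI38 seeded 4000 cells/well, A549 2000 cells/well, attached overnight, then exposed to freshly made drug solutions (0.1 to 50 μM) for 96 h. Fixed with cold 10% TCA, stained with 0.4% SRB; absorbance at 540 nm as percent of untreated control, IC50 from mean absorbance.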

MCF7 = assay: Growth inhibition of human MCF7 cells after 96 hrs by sulphorhodamine B assay; assay type: functional; conditions: MCF7, 96 h; in short: as §1

Chain of Histone deacetylase 1 (Q13547 whole entry): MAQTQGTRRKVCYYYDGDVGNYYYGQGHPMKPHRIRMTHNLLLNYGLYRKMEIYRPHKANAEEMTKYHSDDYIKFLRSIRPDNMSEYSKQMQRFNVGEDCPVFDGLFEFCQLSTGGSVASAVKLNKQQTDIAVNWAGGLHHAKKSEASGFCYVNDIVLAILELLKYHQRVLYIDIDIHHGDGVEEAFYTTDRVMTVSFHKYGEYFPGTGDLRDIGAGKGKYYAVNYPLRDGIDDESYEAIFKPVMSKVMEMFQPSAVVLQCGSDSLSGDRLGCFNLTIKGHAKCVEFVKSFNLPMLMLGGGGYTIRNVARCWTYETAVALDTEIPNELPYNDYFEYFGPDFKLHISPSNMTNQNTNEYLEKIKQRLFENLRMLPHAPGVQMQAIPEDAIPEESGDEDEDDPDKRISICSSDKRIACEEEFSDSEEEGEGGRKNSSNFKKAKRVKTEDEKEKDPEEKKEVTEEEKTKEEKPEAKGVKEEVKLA
Chain of DNA (cytosine-5)-methyltransferase 1 (P26358 whole entry): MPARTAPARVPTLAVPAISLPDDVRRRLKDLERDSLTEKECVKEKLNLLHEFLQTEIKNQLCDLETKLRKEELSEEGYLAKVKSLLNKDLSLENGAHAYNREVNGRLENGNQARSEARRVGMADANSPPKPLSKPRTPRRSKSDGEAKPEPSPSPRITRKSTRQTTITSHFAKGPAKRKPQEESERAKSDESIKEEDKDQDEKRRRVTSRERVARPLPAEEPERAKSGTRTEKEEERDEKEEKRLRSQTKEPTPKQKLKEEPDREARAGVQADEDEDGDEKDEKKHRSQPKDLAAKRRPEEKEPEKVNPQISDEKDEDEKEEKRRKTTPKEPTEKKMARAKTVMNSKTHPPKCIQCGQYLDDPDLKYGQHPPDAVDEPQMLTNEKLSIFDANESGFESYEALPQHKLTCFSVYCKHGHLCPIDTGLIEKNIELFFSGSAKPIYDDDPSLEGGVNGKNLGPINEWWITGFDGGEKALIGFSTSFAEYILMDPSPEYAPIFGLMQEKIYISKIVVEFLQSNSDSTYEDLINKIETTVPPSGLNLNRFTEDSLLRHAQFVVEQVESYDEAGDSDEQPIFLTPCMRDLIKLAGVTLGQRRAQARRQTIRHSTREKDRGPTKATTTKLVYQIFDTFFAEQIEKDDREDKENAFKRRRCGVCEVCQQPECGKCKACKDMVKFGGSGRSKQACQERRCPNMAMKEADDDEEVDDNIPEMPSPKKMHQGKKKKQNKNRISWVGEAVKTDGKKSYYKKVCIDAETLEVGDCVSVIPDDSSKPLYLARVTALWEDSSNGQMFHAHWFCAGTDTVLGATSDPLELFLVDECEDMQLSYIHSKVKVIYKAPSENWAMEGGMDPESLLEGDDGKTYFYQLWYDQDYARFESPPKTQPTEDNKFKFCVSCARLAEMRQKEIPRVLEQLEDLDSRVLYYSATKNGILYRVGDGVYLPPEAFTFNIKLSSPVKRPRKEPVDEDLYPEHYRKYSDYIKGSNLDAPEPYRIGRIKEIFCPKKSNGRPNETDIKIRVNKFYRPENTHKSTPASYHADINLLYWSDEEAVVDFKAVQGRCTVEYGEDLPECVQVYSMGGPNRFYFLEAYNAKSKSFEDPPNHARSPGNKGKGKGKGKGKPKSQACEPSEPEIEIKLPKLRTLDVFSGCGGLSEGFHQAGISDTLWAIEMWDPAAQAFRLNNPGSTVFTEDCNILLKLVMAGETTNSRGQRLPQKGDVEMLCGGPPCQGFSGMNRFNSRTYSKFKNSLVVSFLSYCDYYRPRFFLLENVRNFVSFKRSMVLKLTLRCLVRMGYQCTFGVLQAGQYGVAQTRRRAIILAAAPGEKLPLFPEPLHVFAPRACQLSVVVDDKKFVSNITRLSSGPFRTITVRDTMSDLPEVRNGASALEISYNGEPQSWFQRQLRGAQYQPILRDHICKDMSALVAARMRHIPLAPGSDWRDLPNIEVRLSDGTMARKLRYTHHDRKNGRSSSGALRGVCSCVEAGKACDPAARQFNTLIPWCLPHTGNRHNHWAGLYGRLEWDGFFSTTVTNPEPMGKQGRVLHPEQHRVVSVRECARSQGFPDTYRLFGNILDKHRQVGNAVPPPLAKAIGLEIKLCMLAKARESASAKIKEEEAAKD

SMILES | inhibition [1] | inhibition [2] | pIC50 [3] | pIC50 (Histone deacetylase 1) | GI50 (A549) | GI50 (MCF7)
O=C(NCCCCCCNC(=O)/C(Cc1ccc(O)c(Br)c1)=N/O)/C(Cc1ccc(O)c(Br)c1)=N/O | inactive | inactive |  |  |  | 
COc1ccc(CC(=O)C(=O)NCCSSCCNC(=O)C(=O)Cc2ccc(OC)c(Br)c2)cc1Br | inactive |  | 5.10 | 5.05 |  | 
COc1ccc(C/C(=N\O)C(=O)NCCSSCCNC(=O)/C(Cc2ccc(OC)c(OC)c2)=N/O)cc1OC | inactive |  |  |  |  | 
COc1cc(C/C(=N\O)C(=O)NCCSSCCNC(=O)/C(Cc2cc(I)c(OC)c(OC)c2)=N/O)cc(I)c1OC | inactive |  |  |  |  | 
COc1cc(C/C(=N\O)C(=O)NCCS)cc(I)c1OC | inactive | inactive | 6.57 | 9.00 |  | 
CO/N=C(\Cc1ccc(OC)c(Br)c1)C(=O)NCCSC | inactive |  | < 4.30 | < 4.30 |  | 
O=C(NCCSSCCNC(=O)/C(Cc1ccc(O)cc1)=N/O)/C(Cc1ccc(O)cc1)=N/O | inactive |  |  |  |  | 
CN(C)c1ccc(C/C(=N\O)C(=O)NCCS)cc1 | inactive | inactive | 5.64 | 9.00 |  | 
O=C(NCCCSCCNC(=O)/C(Cc1ccc(O)c(Br)c1)=N/O)/C(Cc1ccc(O)c(Br)c1)=N/O | inactive | inactive |  |  |  | 
O=C(NCCSSCCNC(=O)/C(Cc1cccc([N+](=O)[O-])c1)=N/O)/C(Cc1cccc([N+](=O)[O-])c1)=N/O | inactive |  |  |  |  | 
COc1ccc(C/C(=N\N)C(=O)NCCSSCCNC(=O)/C(Cc2ccc(OC)c(Br)c2)=N/N)cc1Br | inactive |  | < 4.30 | 5.52 |  | 
COc1ccc(C/C(=N\O)C(=O)NCCS)cc1OC | inactive | inactive | 5.57 | 8.52 |  | 
CSc1ccc(C/C(=N\O)C(=O)NCCS)cc1Br | inactive | inactive | 6.72 | 9.32 |  | 
CSCCNC(=O)C(=O)Cc1ccc(O)c(Br)c1 | inactive |  | 4.52 | 5.14 | > 50000 nM | 18300 nM
O=C(NCCSSCCNC(=O)/C(Cc1cc(Br)cc([N+](=O)[O-])c1)=N/O)/C(Cc1cc(Br)cc([N+](=O)[O-])c1)=N/O | inactive |  |  |  |  | 
O=C(NCCSSCCNC(=O)/C(Cc1cc(Br)c(O)c(Br)c1)=N/O)/C(Cc1cc(Br)c(O)c(Br)c1)=N/O | inactive |  |  |  |  | 
CO/N=C(\Cc1ccc(OC)c(Br)c1)C(=O)NCCSSCCNC(=O)/C(Cc1ccc(OC)c(Br)c1)=N/OC | inactive |  | < 4.30 | 6.66 |  | 
O=C(NCCS)/C(Cc1ccc(O)cc1)=N/O | inactive | inactive | 5.77 | 8.40 |  | 
CSc1ccc(C/C(=N\O)C(=O)NCCS)cc1 | inactive | inactive | 5.89 | 8.70 |  | 
O=C(CCc1ccc(O)c(Br)c1)NCCSSCCNC(=O)CCc1ccc(O)c(Br)c1 | inactive |  | 4.69 | < 4.30 |  | 
COc1ccc(C/C(=N\O)C(=O)NCCSSCCNC(=O)/C(Cc2ccc(OC)c(I)c2)=N/O)cc1I | inactive |  |  |  |  | 

SMILES | inhibition [1] | inhibition [2] | pIC50 [3] | pIC50 (Histone deacetylase 1) | GI50 (A549) | GI50 (MCF7)
COc1ccc(C/C(=N\O)C(=O)NCCSC)cc1Br |  |  | < 4.30 | 4.63 |  | 
CSc1ccc(C/C(=N\O)C(=O)NCCSSCCNC(=O)/C(Cc2ccc(SC)c(Br)c2)=N/O)cc1Br | inactive |  |  |  |  | 
COc1ccc(CC(=O)C(=O)NCCSC)cc1Br | inactive |  | < 4.30 | < 4.30 |  | 
CO/N=C(\Cc1ccc(OC)c(Br)c1)C(=O)NCCS | inactive | inactive | 5.57 | 7.82 |  | 
O=C(NCCS)/C(Cc1cc(Br)c(O)c(Br)c1)=N/O | inactive | inactive | 6.10 | 9.70 |  | 
CN(C)c1ccc(C/C(=N\O)C(=O)NCCSSCCNC(=O)/C(Cc2ccc(N(C)C)c(Br)c2)=N/O)cc1Br | inactive |  |  |  |  | 
COc1ccc(CC(=O)C(=O)NCCS)cc1Br | inactive |  | 6.60 | 5.96 |  | 
N/N=C(\Cc1ccc(O)c(Br)c1)C(=O)NCCSSCCNC(=O)/C(Cc1ccc(O)c(Br)c1)=N/N | inactive |  | 5.30 | 5.21 | 18800 nM | 3810 nM
CN(C)c1ccc(C/C(=N\O)C(=O)NCCS)cc1Br | inactive | inactive | 6.15 | 8.40 |  | 
COc1cc(C/C(=N\O)C(=O)NCCSSCCNC(=O)/C(Cc2ccc(SC)c(OC)c2)=N/O)ccc1SC | inactive |  |  |  |  | 
O=C(NCCS)/C(Cc1cccc([N+](=O)[O-])c1)=N/O | inactive | inactive | 5.92 | 9.00 |  | 
O=C(NCCS)/C(Cc1cc(Br)cc([N+](=O)[O-])c1)=N/O | inactive | inactive | 6.13 | 8.30 |  | 
COc1ccc(C/C(=N\O)C(=O)NCCS)cc1I | inactive | inactive | 6.62 | 9.00 |  | 
O=C(NCCSSCCNC(=O)/C(Cc1ccc(F)cc1)=N/O)/C(Cc1ccc(F)cc1)=N/O | inactive |  |  |  |  | 
O=C(NCCS)/C(Cc1ccc(F)cc1)=N/O | inactive | inactive | 5.54 | 8.15 |  | 
CSc1ccc(C/C(=N\O)C(=O)NCCSSCCNC(=O)/C(Cc2ccc(SC)cc2)=N/O)cc1 | inactive |  |  |  |  | 
COc1ccc(C/C(=N\N)C(=O)NCCS)cc1Br | inactive |  | 6.49 | 8.22 |  | 
COc1ccc(C/C(=N\O)C(=O)NCCSSCCNC(=O)/C(Cc2ccc(OC)c(Br)c2)=N/O)cc1Br |  |  | 5.70 | 7.37 |  | 
COc1ccc(C/C(=N\N)C(=O)NCCSC)cc1Br | inactive |  | < 4.30 | 4.90 |  | 
COc1cc(C/C(=N\O)C(=O)NCCS)ccc1SC | inactive |  | 5.85 | 9.22 |  | 
CN(C)c1ccc(C/C(=N\O)C(=O)NCCSSCCNC(=O)/C(Cc2ccc(N(C)C)cc2)=N/O)cc1 | inactive |  |  |  |  | 
